The subject of series [1] is Rattus norvegicus. In words: Analgesic activity in Wistar albino rat […] assessed as reaction time for tail withdrawal at 100 mg/kg, po after 180 mins by tail flick method. Type of series: functional.
For series [2], the system named is Rattus norvegicus. As to the kind of experiment: Toxicity in Wistar albino rat assessed as mortality up to 3 g/kg, po after 24 hrs. Type of series: organism-based. The following applies: in vivo, 3000 mg/kg. The procedure, abridged: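 Albino rats of either sex, six per group, dosed orally from 100 up to 3000 mg kg^-1 body weight. Animals were watched continuously for 8 h for signs of acute toxicity such as altered motor activity, ataxia, tremors, convulsions, sedation and lacrimation, and were checked for mortality over a 24 h period. Food was withheld for 12 h before dosing.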

The subject of series [3] is Rattus norvegicus. As to the kind of experiment: Toxicity in Wistar albino rat assessed as effect on motor activity up to 3 g/kg, po after 8 hrs. Type of series: organism-based. The following applies: in vivo, 3000 mg/kg. The procedure, abridged:
(§1)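 Acute toxicity: albino rats of either sex in groups of six, oral doses from 100 up to 3000 mg kg^-1. Rats observed continuously for 8 h for changes in motor activity, ataxia, tremors, convulsions, sedation and lacrimation. Ulceration and haemorrhagic spots also inspected.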

For series [4], the system named is Rattus norvegicus. In words: Antiinflammatory activity in Wistar albino rat assessed as inhibition of carrageenan-induced paw oedema at 100 mg/kg, po measured 4 hrs after carrageenan challenge. In kind it is functional. The gist of the method: (§2)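 Albino rats, 6 per group, dosed orally at 100 mg kg^-1; ibuprofen 100 mg kg^-1 as standard. One hour after dosing, 0.1 ml of 1% carrageenan with 2% gum acacia in normal saline injected subplantar into the right hind paw. Paw volume measured by plethysmometer; % inhibition versus control calculated. One-way ANOVA with Dunnett's t test.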
A general note: Carrageenan injected into the paw causes an acute inflammation.

In series [5] the test system is Rattus norvegicus. As to the kind of experiment: Analgesic activity in Wistar albino rat […] assessed as reaction time for tail withdrawal at 100 mg/kg, po after 60 mins by tail flick method. Type of series: functional. The procedure, abridged:
(§3)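 Rat tail-flick test: latency for the rat to withdraw its tail from hot water at 55 ± 0.5 °C. Drugs given orally. Reaction time in seconds read at 60, 90, 120 and 300 min after dosing. Treated animals compared with control and with a nimesulide standard. Wistar albino rats, 150-200 g, either sex; food withdrawn 12 h before and during testing.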
A general note: Thermal pain tests record how soon the animal reacts.

In series [6] the test system is Rattus norvegicus. In words: Antiinflammatory activity in Wistar albino rat assessed as inhibition of carrageenan-induced paw oedema at 100 mg/kg, po measured 2 hrs after carrageenan challenge. In kind it is functional. The procedure, abridged: as §2
In series [7] the test system is Rattus norvegicus. In words: Antiinflammatory activity in Wistar albino rat assessed as inhibition of carrageenan-induced paw oedema at 100 mg/kg, po measured 1 hr after carrageenan challenge. Type of series: functional. The procedure, abridged: as §2
Series [8] deals with Rattus norvegicus. As to the kind of experiment: Analgesic activity in Wistar albino rat […] assessed as reaction time for tail withdrawal at 100 mg/kg, po after 30 mins by tail flick method. In kind it is functional.
The test system of series [9] is Rattus norvegicus. In words: Toxicity in Wistar albino rat assessed as induction of haemorrhagic spots up to 3 g/kg, po after 8 hrs. In kind it is organism-based. Conditions: in vivo, 3000 mg/kg. The procedure, abridged:
as §1

The subject of series [10] is Rattus norvegicus. As to the kind of experiment: Analgesic activity in Wistar albino rat […] assessed as increase in reaction time for tail withdrawal at 100 mg/kg, po after 180 mins by tail flick method. In kind it is functional.
Series [11] relates to Rattus norvegicus. In words: Analgesic activity in Wistar albino rat […] assessed as reaction time for tail withdrawal at 100 mg/kg, po after 300 mins by tail flick method. Type of series: functional. The gist of the method: as §3
Series [12] deals with Rattus norvegicus. In words: Analgesic activity in Wistar albino rat […] assessed as reaction time for tail withdrawal at 100 mg/kg, po after 120 mins by tail flick method. Type of series: functional. The gist of the method: as §3
Series [13] deals with Rattus norvegicus. In words: Toxicity in Wistar albino rat assessed as induction of gastric ulceration up to 3 g/kg, po after 8 hrs. Type of series: organism-based, Stomach. Conditions: in vivo, 3000 mg/kg. The gist of the method: as §1
Series [14] relates to Rattus norvegicus. In words: Toxicity in Wistar albino rat assessed as induction of convulsions and tremors up to 3 g/kg, po after 8 hrs. In kind it is organism-based. Conditions: in vivo, 3000 mg/kg. The gist of the method:
as §1

In series [15] the test system is Rattus norvegicus. As to the kind of experiment: Toxicity in Wistar albino rat assessed as induction of sedation up to 3 g/kg, po after 8 hrs. Conditions: in vivo, 3000 mg/kg. Type of series: organism-based. The procedure, abridged:
as §1

Series [16] relates to Rattus norvegicus. As to the kind of experiment: Antiinflammatory activity in Wistar albino rat assessed as inhibition of carrageenan-induced paw oedema at 100 mg/kg, po measured 3 hrs after carrageenan challenge. Type of series: functional. The gist of the method:
as §2

The subject of series [17] is Rattus norvegicus. As to the kind of experiment: Antiinflammatory activity in Wistar albino rat assessed as inhibition of carrageenan-induced paw oedema at 100 mg/kg, po measured 0.5 hrs after carrageenan challenge. In kind it is functional. The procedure, abridged: as §2
In series [18] the test system is Rattus norvegicus. As to the kind of experiment: Analgesic activity in Wistar albino rat […] assessed as increase in reaction time for tail withdrawal at 100 mg/kg, po after 300 mins by tail flick method. Type of series: functional. The gist of the method:
as §3

Series [19] has as its system Rattus norvegicus. In words: Antiinflammatory activity in Wistar albino rat assessed as inhibition of carrageenan-induced paw oedema at 100 mg/kg, po measured 5 hrs after carrageenan challenge. Type of series: functional. The gist of the method:
as §2

What is called inhibition in vivo is the change of the read-out against control, counted positive when it falls. Consider `Cc1ccc2c(Cc3nn4c(C#N)c(-c5ccc(Cl)cc5)nc4s3)coc2c1`, for which the Activity is given as 8.25 s in the series with Rattus norvegicus [1]; “Non-toxic” in the series on Rattus norvegicus [2]; “Non-toxic” in the series with Rattus norvegicus [3]; 4.067 s in the series on Rattus norvegicus [5]; 3.7 s in the series with Rattus norvegicus [8]; “Non-toxic” in the series on Rattus norvegicus [9]. The Activity in the series on Rattus norvegicus [10] was 207.49%; in the series on Rattus norvegicus [11], 7.167 s; in the series with Rattus norvegicus [12] it was 6.617 s; in the series on Rattus norvegicus [13] it was “Non-toxic”; in the series on Rattus norvegicus [14], “Non-toxic”; in the series on Rattus norvegicus [15], “Non-toxic”. In addition, the Activity in the series on Rattus norvegicus [18] amounted to 167.12%. The inhibition in vivo at 100 mg/kg in the series on Rattus norvegicus [4] worked out at 51.2%; with Rattus norvegicus [6], 28%; in the series on Rattus norvegicus [7] it was 13.4%; in the series with Rattus norvegicus [16], 43.4%; with Rattus norvegicus [17] it was 4.77%; with Rattus norvegicus [19] it was 53.5%.

With `Cc1ccc2c(Cc3nn4c(/C=N/O)c(-c5ccc(Cl)cc5)nc4s3)coc2c1`, the Activity is given as 2.717 s in the series with Rattus norvegicus [1]; “Non-toxic” with Rattus norvegicus [2]; “Non-toxic” in the series on Rattus norvegicus [3]; 2.667 s in the series with Rattus norvegicus [5]; 2.483 s in the series on Rattus norvegicus [8]; “Non-toxic” with Rattus norvegicus [9]. Also, the Activity in the series with Rattus norvegicus [10] is recorded as 1.26%; in the series with Rattus norvegicus [11] it was 2.6 s; in the series with Rattus norvegicus [12], 2.633 s; in the series on Rattus norvegicus [13], “Non-toxic”; in the series on Rattus norvegicus [14], “Non-toxic”; in the series with Rattus norvegicus [15], “Non-toxic”. In addition, the Activity in the series on Rattus norvegicus [18] is recorded as -3.09%. The inhibition in vivo at 100 mg/kg came to 11.1% in the series with Rattus norvegicus [4]; 11.2% with Rattus norvegicus [6]; 5.19% with Rattus norvegicus [7]; 10% with Rattus norvegicus [16]; 6% with Rattus norvegicus [17]; 31% in the series with Rattus norvegicus [19].

For the origin of these results see ChEMBL document CHEMBL1140193, “Synthesis and anti-inflammatory evaluation of methylene bridged benzofuranyl imidazo[2,1-b][1,3,4]thiadiazoles” (Eur J Med Chem, 2008).
